The record followed here is ChEMBL document CHEMBL4334439, “Discovery, Optimization, and Target Identification of Novel Potent Broad-Spectrum Antiviral Inhibitors” (J Med Chem, 2019).

In series [1] the test system is Hepatitis C virus. Kind of series: Antiviral activity against GFP-fused HCV JFH-1 harboring K78E/E2-G451R/NS3-M260K/NS5A-T462I mutant infected in human Huh7.5.1 cells assessed as reduction in viral infection at 10 uM preincubated for 2 hrs followed by viral infection and measured after 48 hrs by epifluorescence microscopic analysis relative to control. It is filed as functional, Hepacivirus hominis. Further details: scale not given: the % may be the effect or the level left. The procedure, abridged:
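Primary screen at 10 μM. Huh7.5.1 cells were pretreated 2 h, then infected with GFP-HCV (MOI 1). GFP intensity was checked by fluorescence microscopy at 48 h. Hits needed over 50% fluorescence decay before dose-response retesting.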

For series [2], the system named is Hepatitis C virus. Briefly: Antiviral activity against HCV JFH-1 pseudotyped viral particle infected in HEK293T cells cotransfected with pCDN3.1-JFH1-cE1E2 plasmid encoding envelope with full length JFH1 and pNL4-3R-E-luciferase construct by luciferase reporter gene assay. The settings on record: JFH-1, HEK-293T. In kind it is functional, organism-based, Hepacivirus hominis. In outline:
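HCVpp came from HEK293T co-transfected with the JFH1 E1E2 plasmid and pNL4-3R-E-luciferase. Supernatant was harvested at 48 h, filtered and luciferase-standardised for input. Virus was mixed with serially diluted compound (top 30 or 6 μM) and added to cells. Luminescence was read; EC50 is 50% signal reduction.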

The next series concerns Huh7.5.1. Briefly: Antiviral activity against EGFP-fused HCV JFH-1 harboring K78E/E2-G451R/NS3-M260K/NS5A-T462I mutant infected in human Huh7.5.1 cells assessed as inhibition of viral entry at 0.01 uM preincubated for 2 hrs at 4 degC followed by virus/compound mixture wash-out and subsequent compound addition and measured up to 10 hrs at 37 degC. It is filed as functional, cell-based. The procedure, abridged: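 Time-of-addition: Huh7.5.1 cells were bound with HCVcc at 4 °C for 2 h. Unbound virus was removed, cells were shifted to 37 °C (T = 0), and compound was added at different time points afterwards. Anti-CD81 antibody served as the entry-inhibitor control.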

Another series deals with Dengue virus. Briefly: Antiviral activity against DENV infected in human Huh7.5.1 cells assessed as inhibition of viral replication measured after 3 days by qRT-PCR analysis. In kind it is functional, organism-based. The settings on record: Huh-7.5.1, 72 h. In outline:
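Huh7.5.1 cells were infected with DENV II or ZIKV at MOI 0.1 and treated with compound. Viral RNA was quantified by qRT-PCR after 3 days. EC50 is 50% reduction of RNA level.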
For orientation: In qPCR the cycle at which signal appears reflects the starting amount.

Series [3] deals with Severe fever with thrombocytopenia syndrome virus. Briefly: Antiviral activity against SFTSV infected in African green monkey Vero cells assessed as reduction in viral titre measured at 4 days post infection. It is filed as functional. The settings on record: 96 h.
A short description of series [4]: Cytotoxicity against African green monkey Vero cells infected with RSV assessed as decrease in cell viability after 48 hrs by WST1 assay. The settings on record: chlorocebus sabaeus. In kind it is cell-based. In outline:
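Cells at 1×10^4/well, cultured overnight at 37 °C, were incubated 48 h with serially diluted compound. Viability was read by WST-1 absorbance (OD450/OD630).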
In general terms: Formazan colour is commonly taken as a measure of viable cells.

The nature of series [5]: Selectivity index, ratio of CC50 for African green monkey Vero cells to EC50 for CHIKV infected in African green monkey Vero cells. It is filed as toxicity. The conditions noted are these: read-out: Ratio CC50/EC50.
For a further series, the species on record is Homo sapiens. Kind of series: Binding affinity to C-terminal 6-His tagged recombinant human DHODH N-terminal domain delta29 mutant expressed in Escherichia coli BL21(DE3) assessed as reduction in pronase-mediated protein degradation incubated for 1 hr followed by pronase addition and measured after 15 mins by SDS-PAGE based Western blot analysis. In outline: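 DARTS used Δ29 human DHODH with a C-terminal His6 tag, expressed in E. coli BL21(DE3) and purified on HisTrap then Superdex200. Protein at 20 μg/ml in TNC buffer (50 mM Tris pH 8.0, 50 mM NaCl, 10 mM CaCl2) was incubated 1 h at RT with compound or DMSO. Pronase followed, 15 min at 37 °C; protease-inhibitor quench; anti-DHODH western blot.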
A general note: In western blotting, separated proteins are transferred to a membrane and probed.

In series [6] the target is T1, Ribose-phosphate pyrophosphokinase 1 (Homo sapiens) (UniProt P60891).
T1 sequence (whole entry): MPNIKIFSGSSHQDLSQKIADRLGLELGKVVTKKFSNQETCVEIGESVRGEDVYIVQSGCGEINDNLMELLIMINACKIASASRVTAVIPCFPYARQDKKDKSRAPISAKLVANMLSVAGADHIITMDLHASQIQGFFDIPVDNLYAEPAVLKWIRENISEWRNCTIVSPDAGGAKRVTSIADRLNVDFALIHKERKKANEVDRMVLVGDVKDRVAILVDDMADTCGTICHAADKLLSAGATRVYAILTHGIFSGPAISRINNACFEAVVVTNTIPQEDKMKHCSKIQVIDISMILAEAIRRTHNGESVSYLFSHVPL
Kind of series: Binding affinity to PRPS1 (unknown origin).

Calls of active or inactive are those of the source. The calls are words filed in the database; no cut-off is given here. Bounds are passed on as bounds.

As a reminder, the EC50 is the concentration needed to bring the measured effect to its halfway point. As a reminder, the CC50 is the concentration giving 50% cytotoxicity. With `CCN(CC)c1ccc(Oc2ccc(-c3[nH]c4cccc(F)c4c(=O)c3C)cc2F)cc1`, the Activity in the series with Hepatitis C virus [1] was above 50%; in the series filed under Homo sapiens, “Dose-dependent effect”. Besides, the EC50 was above 50000 nM with Hepatitis C virus [2], 7 nM with Dengue virus and 300 nM in series [3]. Besides, the inhibition result in the series on Huh7.5.1 was “Active”. The CC50 at 48 h in series [4] was above 2500 nM. In addition, in [5], the selectivity ratio is above 10. Also, the outcome in series [6] was inactive.
